Reference: ChEMBL document CHEMBL3792373, “Anti-methicillin resistant Staphylococcus aureus activity, synergism with oxacillin and molecular docking studies of metronidazole-triazole hybrids” (Eur J Med Chem, 2016)
In brackets after ≈: the same amount, converted by molar mass.

Columns and labels:
[1] = Cytotoxicity against human THP1 cells upto 50 uM treated 3 times per week for 14 days by MTT assay; type: cell-based; details: thp-1, 336 h
[2] = system: Staphylococcus aureus; assay: Bactericidal activity against methicillin-resistant Staphylococcus aureus isolate 1a assessed as reduction in colony counts at 32 ug/ml after 20 hrs by pour plate method (reference value: 12.73 +/- 0.223 log10CFU/ml); type: functional
[3] = system: Staphylococcus aureus; assay: Bactericidal activity against methicillin-resistant Staphylococcus aureus isolate 1a assessed as reduction in colony counts at 32 ug/ml after 16 hrs by pour plate method (reference value: 12.50 +/- 0.291 log10CFU/ml); type: functional
[4] = system: Staphylococcus aureus; assay: Bactericidal activity against methicillin-resistant Staphylococcus aureus isolate 1a assessed as reduction in colony counts at 32 ug/ml after 24 hrs by pour plate method (reference value: 12.64 +/- 0.224 log10CFU/ml); type: functional
[5] = system: Staphylococcus aureus; assay: Bactericidal activity against methicillin-resistant Staphylococcus aureus isolate 1a assessed as reduction in colony counts at 32 ug/ml after 4 hrs by pour plate method (reference value: 6.14 +/- 0.456 log10CFU/ml); type: functional
[6] = system: Staphylococcus aureus; assay: Bactericidal activity against methicillin-resistant Staphylococcus aureus isolate 1a assessed as reduction in colony counts at 32 ug/ml after 12 hrs by pour plate method (reference value: 10.12 +/- 0.428 log10CFU/ml); type: functional
[7] = system: Staphylococcus aureus; assay: Bactericidal activity against methicillin-resistant Staphylococcus aureus isolate 1a assessed as reduction in colony counts at 32 ug/ml after 8 hrs by pour plate method (reference value: 8.30 +/- 0.442 log10CFU/ml); type: functional
[8] = system: Staphylococcus aureus; assay: Antimicrobial activity against methicillin-resistant Staphylococcus aureus isolate 25a after 24 hrs by agar plate dilution method; type: functional
Outline: (§1)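 Clinical MRSA isolates from axilla/nasal swabs, identified by mannitol salt agar, Gram stain and coagulase test. Agar plate dilution with compound series 0.03–128 µg/mL. Inoculum suspended in water to McFarland 0.5. Incubation 24 h at 37 °C. MIC read as the lowest level without white growth spots. Dilution series quality-controlled with S. aureus NCTC 6571.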

[9] = system: Staphylococcus aureus; assay: Antimicrobial activity against methicillin-resistant Staphylococcus aureus isolate 7a after 24 hrs by agar plate dilution method; type: functional
Outline: (§2)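 Clinical MRSA isolates, from axilla/nasal swabs and identified by mannitol salt agar, Gram stain and coagulase test. […] Inoculum adjusted to McFarland 0.5 in water. Plates incubated 24 h at 37 °C and scored for growth spots. Dilution series quality-controlled with S. aureus NCTC 6571. Combination lines used a 1:1 mixture with oxacillin.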

[10] = system: Staphylococcus aureus; assay: Antimicrobial activity against methicillin-resistant Staphylococcus aureus isolate 19a after 24 hrs by agar plate dilution method; type: functional; outline: as §1
[11] = system: Staphylococcus aureus; assay: Antimicrobial activity against methicillin-resistant Staphylococcus aureus isolate 27a after 24 hrs by agar plate dilution method; type: functional; outline: as §1
[12] = system: Staphylococcus aureus; assay: Antimicrobial activity against methicillin-resistant Staphylococcus aureus isolate 20a after 24 hrs by agar plate dilution method; type: functional; outline: as §1
[13] = system: Staphylococcus aureus; assay: Antimicrobial activity against methicillin-resistant Staphylococcus aureus isolate 22a after 24 hrs by agar plate dilution method; type: functional; outline: as §1
[14] = system: Staphylococcus aureus; assay: Antimicrobial activity against methicillin-resistant Staphylococcus aureus isolate 26a after 24 hrs by agar plate dilution method; type: functional; outline: as §1
[15] = system: Staphylococcus aureus; assay: Antimicrobial activity against methicillin-resistant Staphylococcus aureus isolate 1a after 24 hrs by agar plate dilution method; type: functional; outline: as §1
[16] = system: Staphylococcus aureus; assay: Antimicrobial activity against methicillin-resistant Staphylococcus aureus isolate 10a after 24 hrs by agar plate dilution method; type: functional; outline: as §1
[17] = system: Staphylococcus aureus; assay: Antimicrobial activity against methicillin-resistant Staphylococcus aureus isolate 29a after 24 hrs by agar plate dilution method; type: functional; outline: as §1
[18] = system: Staphylococcus aureus; assay: Antimicrobial activity against methicillin-resistant Staphylococcus aureus isolate 15a after 24 hrs by agar plate dilution method; type: functional; outline: as §1
[19] = system: Staphylococcus aureus; assay: Antimicrobial activity against methicillin-resistant Staphylococcus aureus isolate 3a after 24 hrs by agar plate dilution method; type: functional; outline: as §1
[20] = system: Staphylococcus aureus; assay: Antimicrobial activity against methicillin-resistant Staphylococcus aureus isolate 6a after 24 hrs by agar plate dilution method; type: functional; outline: as §2
[21] = system: Staphylococcus aureus; assay: Antimicrobial activity against methicillin-resistant Staphylococcus aureus isolate 14a after 24 hrs by agar plate dilution method; type: functional; outline: as §1
[22] = system: Staphylococcus aureus; assay: Antimicrobial activity against methicillin-resistant Staphylococcus aureus isolate 11a after 24 hrs by agar plate dilution method; type: functional; outline: as §1
[23] = system: Staphylococcus aureus; assay: Antimicrobial activity against methicillin-resistant Staphylococcus aureus isolate 8a after 24 hrs by agar plate dilution method; type: functional; outline: as §2
[24] = system: Staphylococcus aureus; assay: Antimicrobial activity against methicillin-resistant Staphylococcus aureus isolate 13a after 24 hrs by agar plate dilution method; type: functional; outline: as §1
[25] = system: Staphylococcus aureus; assay: Antimicrobial activity against methicillin-resistant Staphylococcus aureus isolate 30a after 24 hrs by agar plate dilution method; type: functional; outline: as §1
[26] = system: Staphylococcus aureus; assay: Antimicrobial activity against methicillin-resistant Staphylococcus aureus isolate 5a after 24 hrs by agar plate dilution method; type: functional; outline: as §2
[27] = system: Staphylococcus aureus; assay: Antimicrobial activity against methicillin-resistant Staphylococcus aureus isolate 18a after 24 hrs by agar plate dilution method; type: functional; outline: as §1
[28] = system: Staphylococcus aureus; assay: Antimicrobial activity against methicillin-resistant Staphylococcus aureus isolate 4a after 24 hrs by agar plate dilution method; type: functional; outline: as §1
[29] = system: Staphylococcus aureus; assay: Antimicrobial activity against methicillin-resistant Staphylococcus aureus isolate 28a after 24 hrs by agar plate dilution method; type: functional; outline: as §1
[30] = system: Staphylococcus aureus; assay: Antimicrobial activity against methicillin-resistant Staphylococcus aureus isolate 2a after 24 hrs by agar plate dilution method; type: functional; outline: as §1
[31] = system: Staphylococcus aureus; assay: Antimicrobial activity against methicillin-resistant Staphylococcus aureus isolate 23a after 24 hrs by agar plate dilution method; type: functional; outline: as §1
[32] = system: Staphylococcus aureus; assay: Antimicrobial activity against methicillin-resistant Staphylococcus aureus isolate 17a after 24 hrs by agar plate dilution method; type: functional; outline: as §1
[33] = system: Staphylococcus aureus; assay: Antimicrobial activity against methicillin-resistant Staphylococcus aureus isolate 24a after 24 hrs by agar plate dilution method; type: functional; outline: as §1
[34] = system: Staphylococcus aureus; assay: Antimicrobial activity against methicillin-resistant Staphylococcus aureus isolate 16a after 24 hrs by agar plate dilution method; type: functional; outline: as §1
[35] = system: Staphylococcus aureus; assay: Antimicrobial activity against methicillin-resistant Staphylococcus aureus isolate 12a after 24 hrs by agar plate dilution method; type: functional; outline: as §1
[36] = system: Staphylococcus aureus; assay: Antimicrobial activity against methicillin-resistant Staphylococcus aureus isolate 21a after 24 hrs by agar plate dilution method; type: functional; outline: as §1
[37] = system: Staphylococcus aureus; assay: Antimicrobial activity against methicillin-resistant Staphylococcus aureus isolate 9a after 24 hrs by agar plate dilution method; type: functional; outline: as §2

With `Cc1ncc([N+](=O)[O-])n1CCn1cc(COc2ccc(C(C)(C)C)cc2)nn1` the Activity [1] was “Non-toxic”.
With `Cc1ncc([N+](=O)[O-])n1CCn1cc(CNc2cccc(Cl)c2)nn1` the Activity [1] was “Non-toxic”.
For `Cc1ncc([N+](=O)[O-])n1CCn1cc(CNc2ccccc2Cl)nn1`, the Activity [1] was “Non-toxic”.
In the case of `Cc1ncc([N+](=O)[O-])n1CCn1cc(CNc2ccc(F)cc2)nn1`, the Activity [1] was “Non-toxic”.
With `Cc1cccc(OCc2cn(CCn3c([N+](=O)[O-])cnc3C)nn2)c1C` the Activity [1] was “Non-toxic”.
With `Cc1ncc([N+](=O)[O-])n1CCn1cc(COc2ccc(Cl)cc2Cl)nn1` the Activity [1] was “Non-toxic”.
In the case of `Cc1ncc([N+](=O)[O-])n1CCn1cc(COc2cccc3ccccc23)nn1`, the Activity [1] was “Non-toxic”.
In the case of `Cc1ncc([N+](=O)[O-])n1CCn1cc(COCc2ccccc2)nn1`, the Activity [1] was “Non-toxic”.
For `Cc1ncc([N+](=O)[O-])n1CCn1cc(CNc2ccc(Br)cc2)nn1`, the Activity [1] was “Non-toxic”.
In the case of `Cc1ncc([N+](=O)[O-])n1CCn1cc(CNc2ccccc2)nn1`, the Activity [1] was “Non-toxic”.
With `Cc1ccccc1NCc1cn(CCn2c([N+](=O)[O-])cnc2C)nn1` the Activity [1] was “Non-toxic”.
For `Cc1ncc([N+](=O)[O-])n1CCn1cc([Si](C)(C)C)nn1`, the Activity [1] was “Non-toxic”.
In the case of `Cc1ncc([N+](=O)[O-])n1CCn1cc(COc2ccc(C(C)C)cc2)nn1`, the Activity [1] was “Non-toxic”.
For `CCCc1cn(CCn2c([N+](=O)[O-])cnc2C)nn1`, the Activity [1] was “Non-toxic”.
In the case of `Cc1ncc([N+](=O)[O-])n1CCn1cc(CNc2ccccc2F)nn1`, the Activity [1] was “Non-toxic”.
With `Cc1ncc([N+](=O)[O-])n1CCn1cc(CNc2cc(Cl)c(Cl)cc2Cl)nn1` the Activity [1] was “Non-toxic”.
With `Cc1ncc([N+](=O)[O-])n1CCn1cc(CNc2ccccn2)nn1` the Activity [1] was “Non-toxic”.
For `Cc1ncc([N+](=O)[O-])n1CCn1cc(COc2c(C(C)(C)C)cc(C(C)(C)C)cc2C(C)(C)C)nn1`, the Activity [1] was “Non-toxic”.
For `Cc1ncc([N+](=O)[O-])n1CCn1cc(CNc2cccc(F)c2)nn1`, the Activity [1] was “Non-toxic”.
For `COc1cc(NCc2cn(CCn3c([N+](=O)[O-])cnc3C)nn2)cc(OC)c1`, the Activity [1] was “Non-toxic”.
In the case of `Cc1ncc([N+](=O)[O-])n1CCn1cc(CNc2cccc(Cl)c2Cl)nn1`, the Activity [1] was “Non-toxic”.
With `Cc1ncc([N+](=O)[O-])n1CCn1cc(CNCCc2ccccc2)nn1` the Activity [1] was “Non-toxic”.
With `Cc1ccc(OCc2cn(CCn3c([N+](=O)[O-])cnc3C)nn2)cc1` the Activity [1] was “Non-toxic”.
In the case of `Cc1ncc([N+](=O)[O-])n1CCn1cc(COc2ccc([N+](=O)[O-])cc2)nn1`, the Activity [1] was “Non-toxic”.
With `Cc1ncc([N+](=O)[O-])n1CCn1cc(COc2ccccc2)nn1` the Activity [1] was “Non-toxic”.
In the case of `CCC(=O)OCc1cn(CCn2c([N+](=O)[O-])cnc2C)nn1`, the Activity [1] was “Non-toxic”.
With `Cc1ncc([N+](=O)[O-])n1CCn1cc(COC2CCCCO2)nn1` (stereo unspecified) the Activity [1] was “Non-toxic”.
With `Cc1ncc([N+](=O)[O-])n1CCn1cc(COc2ccccc2Cl)nn1` the Activity [1] was “Non-toxic”.
With `Cc1ncc([N+](=O)[O-])n1CCn1cc(-c2ccccc2)nn1` the Activity [1] was “Non-toxic”.
With `Cc1ncc([N+](=O)[O-])n1CCn1cc(COc2ccc(C=O)cc2)nn1` the Activity [1] was “Non-toxic”.
In the case of `Cc1ncc([N+](=O)[O-])n1CCn1cc(C2(O)CCCCC2)nn1`, the Activity [1] was “Non-toxic”.
In the case of `Cc1ccccc1OCc1cn(CCn2c([N+](=O)[O-])cnc2C)nn1`, the Activity [1] was “Non-toxic”.
In the case of `Cc1ncc([N+](=O)[O-])n1CCn1cc(COc2ccccc2C=O)nn1`, the Activity [1] was “Non-toxic”.
For `Cc1ncc([N+](=O)[O-])n1CCn1cc(CBr)nn1`, the Activity [1] was “Non-toxic”.
With `Cc1ncc([N+](=O)[O-])n1CCO` [METRONIDAZOLE] the Activity [2] was 8.14 log10CFU/ml, the Activity [3] was 8.25 log10CFU/ml and the Activity [4] was 8.3 log10CFU/ml. It also gave an Activity [5] of 5.91 log10CFU/ml, an Activity [6] of 8.01 log10CFU/ml and an Activity [7] of 6.45 log10CFU/ml.
`Cc1onc(-c2ccccc2)c1C(=O)N[C@@H]1C(=O)N2[C@@H]1SC(C)(C)[C@@H]2C(=O)O` [OXACILLIN] showed an Activity [2] of 11.95 log10CFU/ml, an MIC [8] of 64 mg/L (≈ 159 µM) and an Activity [3] of 11.2 log10CFU/ml. The MIC [9] was > 128 mg/L, the MIC [10] was > 128 mg/L and the MIC [11] was 32 mg/L (≈ 79.7 µM). The MIC [12] was > 128 mg/L, the MIC [13] was 32 mg/L (≈ 79.7 µM) and the Activity [4] was 12.34 log10CFU/ml. The MIC [14] was 32 mg/L (≈ 79.7 µM), the MIC [15] was > 128 mg/L and the MIC [16] was > 128 mg/L. For the same compound, the MIC [17] was 32 mg/L (≈ 79.7 µM), the MIC [18] was > 128 mg/L and the MIC [19] was > 128 mg/L. The MIC [20] was > 128 mg/L, the MIC [21] was > 128 mg/L and the Activity [5] was 6.05 log10CFU/ml. The MIC [22] was > 128 mg/L, the MIC [23] was > 128 mg/L and the MIC [24] was > 128 mg/L. The MIC [25] was 64 mg/L (≈ 159 µM), the MIC [26] was > 128 mg/L and the Activity [6] was 8.35 log10CFU/ml. The MIC [27] was > 128 mg/L, the MIC [28] was > 128 mg/L and the MIC [29] was 128 mg/L (≈ 319 µM). The MIC [30] was > 128 mg/L, the MIC [31] was 64 mg/L (≈ 159 µM) and the MIC [32] was > 128 mg/L. The MIC [33] was 16 mg/L (≈ 39.9 µM), the MIC [34] was > 128 mg/L and the MIC [35] was > 128 mg/L. For the same compound, the MIC [36] was 64 mg/L (≈ 159 µM), the Activity [7] was 7.62 log10CFU/ml and the MIC [37] was > 128 mg/L.
